Values belong to the compound of their own block, whether it stands above or below them. Active and inactive are the calls of the source. The rule behind the calls is not given here.
How the values were obtained:
[1] = target: T1, High affinity 3',5'-cyclic-AMP phosphodiesterase 7A (Homo sapiens, UniProt Q13946); experiment: Inhibition of PDE7A assessed as hydrolysis of [3H]cAMP at 10 uM after 20 mins by scintillation proximity assay
Procedure, shortened: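 PDE7A1 enzyme (0.02 units) incubated with 5 nCi [³H]cAMP plus inhibitor in kit assay buffer, 20 min at 30 °C. Scintillation binding beads (1 mg) then added to capture [³H]AMP, shaken 1 h at room temperature, settled 30 min, radioactivity counted.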

[2] = system: Microglia; experiment: Antiinflammatory activity against rat microglial assessed as inhibition of LPS-induced nitrite production at 10 uM administered 1 hr before LPS challenge measured after 24 hrs by Griess reaction; assay type: functional
Procedure, shortened: (§1)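 Rat microglia shaken off 15-day mixed glial cultures and kept in HAMS/DMEM (1:1) with 10% FBS plus 10 ng/ml GM-CSF; purity >98% by OX42 staining. Cells were pretreated with compound for 1 h, then given LPS for 24 h. Nitrite in the medium was measured by Griess reaction. Means ± SD of three independent experiments.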

[3] = system: Astrocyte; experiment: Antiinflammatory activity against P2 rat astrocytes assessed as inhibition of LPS-induced nitrite production at 10 uM administered 1 hr before LPS challenge measured after 24 hrs by Griess reaction; assay type: functional, cell-based
Procedure, shortened: (§2)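 Astrocytes from neonatal (P2) rat cortex, grown in HAMS/DMEM (1:1) with 10% FBS, shaken to remove microglia and oligodendrocytes, then expanded. Cells were pretreated with compound for 1 h, then stimulated with LPS for 24 h. Nitrite in the medium was measured by Griess reaction. Means ± SD of three independent experiments.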

[4] = target: T1, High affinity 3',5'-cyclic-AMP phosphodiesterase 7A; experiment: Inhibition of PDE7A assessed as hydrolysis of [3H]cAMP after 20 mins by scintillation proximity assay
Procedure, shortened: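 Purified PDE7A1 (0.02 units) was incubated with 5 nCi [3H]cAMP and inhibitor in kit assay buffer for 20 min at 30 °C. Scintillation beads binding [3H]AMP were added, shaken 1 h at room temperature and left to settle 30 min, then radioactivity was counted. IC50 came from a sigmoidal dose-response fit of radioactivity vs log concentration.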

[5] = Permeability of the compound after 2.5 hrs by PAMPA-BBB assay
[6] = system: Astrocyte; experiment: Antiinflammatory activity against P2 rat astrocytes assessed as inhibition of LPS-induced nitrite production at 30 uM administered 1 hr before LPS challenge measured after 24 hrs by Griess reaction; assay type: functional, cell-based; procedure, shortened: as §2
[7] = system: Cerebral cortex neuron; experiment: Antiinflammatory activity against E18 rat primary cortical neurons assessed as inhibition of […] at 30 uM […] measured after 24 hrs by Griess reaction; assay type: functional, cell-based
Procedure, shortened: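 Rat E18 cortical neurons, plated on poly-lysine/gelatin and kept in Neurobasal with B-27, used at 7 days in culture. They were exposed for 24 h, with or without inhibitor, to cell-free supernatant from LPS-stimulated primary microglia. Nitrite in the medium was measured by Griess reaction. Means ± SD of three independent experiments.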

[8] = system: Microglia; experiment: Antiinflammatory activity against rat microglial assessed as inhibition of LPS-induced nitrite production at 30 uM administered 1 hr before LPS challenge measured after 24 hrs by Griess reaction; assay type: functional; procedure, shortened: as §1
[9] = system: Mus musculus; experiment: Neuroprotective effect against middle cerebral artery occlusion-induced focal cerebral ischemia in Swiss mouse stroke model assessed as reduction in infarct volume at 5 mg/kg after 15 mins (reference value: 15.4 +/- 1.1 %); assay type: functional; parameters: scale not given: the % may be the effect or the level left
[10] = system: Microglia; experiment: Antiinflammatory activity against rat microglial assessed as inhibition of LPS-induced nitrite production at 1 uM administered 1 hr before LPS challenge measured after 24 hrs by Griess reaction; assay type: functional; procedure, shortened: as §1

T1 sequence (Q13946 whole entry): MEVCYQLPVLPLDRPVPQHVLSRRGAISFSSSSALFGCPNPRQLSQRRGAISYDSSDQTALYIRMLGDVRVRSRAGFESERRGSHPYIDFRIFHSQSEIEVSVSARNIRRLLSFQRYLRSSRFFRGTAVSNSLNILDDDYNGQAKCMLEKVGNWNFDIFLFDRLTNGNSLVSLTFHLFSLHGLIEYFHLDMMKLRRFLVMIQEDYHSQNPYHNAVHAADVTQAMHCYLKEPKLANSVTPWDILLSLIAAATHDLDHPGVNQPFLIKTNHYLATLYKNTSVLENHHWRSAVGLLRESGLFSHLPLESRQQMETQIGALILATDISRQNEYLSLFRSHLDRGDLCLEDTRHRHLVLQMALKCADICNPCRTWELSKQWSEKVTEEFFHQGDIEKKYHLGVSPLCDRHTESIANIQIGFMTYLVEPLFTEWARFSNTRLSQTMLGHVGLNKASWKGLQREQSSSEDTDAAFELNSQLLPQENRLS

inhibition [1]: 9.3%
SMILES: COc1ccc(Cn2c(=O)[nH]c3ccccc3c2=O)cc1

SMILES: O=c1c2cccc(Cl)c2[nH]c(=S)n1-c1ccccc1Br
Activity [2]: Active | Activity [3]: Active | IC50 [4]: 1.8 µM | inhibition [1]: 63.4%

Papp at 2.5 h [5]: 15.7 ×10⁻⁶ cm/s
SMILES: CNCCCN1c2ccccc2CCc2ccccc21 [DESIPRAMINE]

SMILES: O=c1c2ccccc2[nH]c(=S)n1-c1ccccc1
Activity [6]: Active | Activity [7]: Active | Activity [8]: Active

SMILES: COc1cc2[nH]c(=S)n(-c3ccccc3)c(=O)c2cc1OC
inhibition [1]: 13.2%

SMILES: O=c1[nH]c2ccccc2c(=O)n1-c1ccc(Br)cc1F
inhibition [1]: 2.5%

SMILES: Cc1cc(Br)c2[nH]c(=S)n(-c3ccccc3)c(=O)c2c1
inhibition [1]: 4%

Papp at 2.5 h [5]: 23.8 ×10⁻⁶ cm/s
SMILES: S=c1[nH]c2ccccc2c(=S)n1-c1ccccc1
Activity [6]: Active | Activity [7]: Active | Activity [8]: Active | Activity [9]: 10.8%

inhibition [1]: -7.2%
SMILES: COc1ccc(CCn2c(=O)[nH]c3ccccc3c2=O)cc1

SMILES: O=c1c2cccc(Cl)c2[nH]c(=S)n1-c1c(F)cccc1F
Activity [10]: Active | Activity [3]: Active | IC50 [4]: 6.1 µM | inhibition [1]: 74.9%

inhibition [1]: 9.3%
SMILES: O=c1c2ccncc2[nH]c(=S)n1-c1ccccc1

SMILES: O=c1c2ccccc2[nH]c(=S)n1-c1cccnc1
inhibition [1]: 10%

inhibition [1]: 12.8%
SMILES: O=c1c2cccnc2[nH]c(=S)n1-c1cccc(Br)c1

inhibition [1]: 8%
SMILES: COc1ccc(Cn2c(=O)[nH]c3ncccc3c2=O)cc1

inhibition [1]: 2.7%
SMILES: O=c1c2ccncc2[nH]c(=S)n1-c1cccnc1

Papp at 2.5 h [5]: 7.7 ×10⁻⁶ cm/s
SMILES: CN(C)CCCN1c2ccccc2Sc2ccccc21 [PROMAZINE]

inhibition [1]: 17.9%
SMILES: COc1cc2[nH]c(=S)n(CCN3CCOCC3)c(=O)c2cc1OC

inhibition [1]: 12.7%
SMILES: COc1cc2[nH]c(=S)n(CCN3CCCCC3)c(=O)c2cc1OC

SMILES: COc1cc2[nH]c(=S)n(-c3cccnc3)c(=O)c2cc1OC
inhibition [1]: 19%

Papp at 2.5 h [5]: 1.2 ×10⁻⁶ cm/s
SMILES: CCn1cc(C(=O)O)c(=O)c2cc(F)c(N3CCNCC3)nc21 [ENOXACIN]

inhibition [1]: -8.3%
SMILES: COc1ccc(CCn2c(=O)[nH]c3ccc(Br)cc3c2=O)cc1

inhibition [1]: 21.2%
SMILES: O=c1c2ccccc2[nH]c(=S)n1CCN1CCCCC1

inhibition [1]: 22.1%
SMILES: COc1ccc(CCn2c(=O)[nH]c3cnccc3c2=O)cc1

Papp at 2.5 h [5]: 1.7 ×10⁻⁶ cm/s
SMILES: Cn1c(=O)c2c(ncn2C)n(C)c1=O [CAFFEINE]

SMILES: Cc1cccc2c(=O)n(-c3ccccc3Br)c(=S)[nH]c12
Papp at 2.5 h [5]: 23.9 ×10⁻⁶ cm/s | Activity [6]: Active | Activity [7]: Active | Activity [8]: Active

inhibition [1]: 13.2%
SMILES: O=c1c2ccccc2[nH]c(=S)n1CCN1CCOCC1

inhibition [1]: -3.1%
SMILES: O=c1c2cccnc2[nH]c(=S)n1-c1ccccc1

— ChEMBL document CHEMBL1926561, “Neuroprotective efficacy of quinazoline type phosphodiesterase 7 inhibitors in cellular cultures and experimental stroke model” (Eur J Med Chem, 2012)
